Bioassay records from PubChem.
KCNQ1 pot: potentiators or activators of KCNQ1 channel, primary screen, cell-based, thallium flux, high-throughput; Potassium voltage-gated channel subfamily KQT member 1 (Homo sapiens), P51787; B-score at 10 µM; CHO-K1 KCNQ1, thallium flux FluxOR fluorescence; stronger effect = higher value; actives 0.35% (n = 310,000);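 active = fluorescence ratio B-score, a plate-corrected score, at least three library SD, with initial intensity B-score within 5 SD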
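assay system = KCNQ1-transfected CHO-K1 cells | medium = assay buffer with matched DMSO | probe or stimulus = depolarizing K+/Tl+ stimulus, K2SO4 and Tl2SO4 each 12.5 mM in 5x stock | dosing = single dose | incubation = dye 90 min, compound 20 min, room temperature | detection = kinetic FluxOR fluorescence, 10 s baseline plus 110 s post-stimulus | evaluation = ratio B score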
KCNK3 block: human KCNK3 channel inhibitors, primary screen, CHO cells, FluxOR thallium flux, B-score; FluxOR fluorescence; stronger effect = lower value; B-score at 10 µM; actives 0.84% (n = 340,000); AID 602410, 2012;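 active = B-score under library mean minus 4 SD, starting fluorescence ratio at most library mean plus 5 SD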;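 note: more negative B-score means stronger inhibition of thallium flux through KCNK3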
KCNK9 inh: KCNK9 potassium channel inhibitors, primary screen, HEK293 cells, thallium flux; B-score at 10 µM; Potassium channel subfamily K member 9 (Homo sapiens), Q9NPC2; FluxOR thallium flux fluorescence; stronger effect = lower value; AID 488922, 2010; actives 1.2% (n = 310,000);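 active = ratio B-score over 3 SD below the library mean, with starting fluorescence within 5 SD of its mean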;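 note: negative B-score means less thallium flux so channel inhibition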
KCNQ1 block: inhibitors of human KCNQ1 channel, primary screen, cell-based, thallium flux, high-throughput | CHO-K1 KCNQ1, FluxOR thallium flux fluorescence; stronger effect = higher value | B-score at 10 µM | actives 1.3% (n = 310,000) | Potassium voltage-gated channel subfamily KQT member 1 (Homo sapiens), P51787;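 active = compounds whose thallium flux B-score, printed positive for inhibition, exceeds three library SD while starting fluorescence stays within three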;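 note: channel opened by potassium depolarization with thallium stimulus after 20 min compound exposure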
hERG rescue: hERG rescue from dofetilide block, primary screen, cell-based, CHO-hERG, FluxOR thallium flux, dofetilide IC70; Voltage-gated inwardly rectifying potassium channel KCNH2 (Homo sapiens), Q12809; dofetilide IC70 present; activation (rescue from dofetilide block), less the hit threshold, % at 10 µM; actives 0.51% (n = 310,000); AID 1511, 2009;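 active = activation above the mean of controls blocked by dofetilide plus 5 SD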;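 note: thallium influx through hERG after potassium depolarization seen as dye fluorescence rise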
Target sequence (Q12809 whole entry, looked up): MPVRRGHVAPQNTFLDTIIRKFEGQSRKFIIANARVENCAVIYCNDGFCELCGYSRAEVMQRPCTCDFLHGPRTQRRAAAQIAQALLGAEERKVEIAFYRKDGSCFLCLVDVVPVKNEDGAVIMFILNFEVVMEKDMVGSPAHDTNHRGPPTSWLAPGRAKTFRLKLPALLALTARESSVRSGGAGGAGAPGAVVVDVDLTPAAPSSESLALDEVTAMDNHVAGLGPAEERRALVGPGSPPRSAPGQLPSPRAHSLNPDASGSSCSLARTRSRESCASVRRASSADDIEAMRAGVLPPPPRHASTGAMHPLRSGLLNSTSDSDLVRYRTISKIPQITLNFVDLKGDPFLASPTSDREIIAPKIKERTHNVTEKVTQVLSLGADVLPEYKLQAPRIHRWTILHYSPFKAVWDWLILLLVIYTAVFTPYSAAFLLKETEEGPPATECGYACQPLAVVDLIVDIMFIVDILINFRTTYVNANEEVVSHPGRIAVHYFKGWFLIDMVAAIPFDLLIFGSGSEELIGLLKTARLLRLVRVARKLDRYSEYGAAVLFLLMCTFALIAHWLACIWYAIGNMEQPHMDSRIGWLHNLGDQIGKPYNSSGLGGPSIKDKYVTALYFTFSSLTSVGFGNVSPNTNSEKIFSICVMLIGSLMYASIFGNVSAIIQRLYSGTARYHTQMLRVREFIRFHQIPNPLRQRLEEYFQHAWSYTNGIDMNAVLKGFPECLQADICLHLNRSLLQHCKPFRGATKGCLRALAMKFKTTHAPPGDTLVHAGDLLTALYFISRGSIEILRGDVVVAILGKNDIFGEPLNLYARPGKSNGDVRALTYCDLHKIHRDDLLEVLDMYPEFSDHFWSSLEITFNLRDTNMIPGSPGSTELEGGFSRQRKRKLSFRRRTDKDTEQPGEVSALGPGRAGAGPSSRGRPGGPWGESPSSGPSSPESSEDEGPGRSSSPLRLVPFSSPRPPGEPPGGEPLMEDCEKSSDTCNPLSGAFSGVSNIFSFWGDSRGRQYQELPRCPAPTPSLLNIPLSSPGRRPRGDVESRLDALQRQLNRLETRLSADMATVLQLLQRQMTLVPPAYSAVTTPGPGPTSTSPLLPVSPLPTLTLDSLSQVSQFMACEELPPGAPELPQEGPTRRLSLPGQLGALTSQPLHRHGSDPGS
The depositor's hits bear a star; i = inactive; . = not tested or not shown. This is a sample that favours compounds with a hit; in the whole collection about 3.1% have one here.

SMILES	KCNQ1 pot	KCNK3 block	KCNK9 inh	KCNQ1 block	hERG rescue
CCn1nc(C)c(NS(=O)(=O)c2ccccc2)c1C	i	i	i	i	-0.9
Cn1c(SCCC#N)nnc1-c1ccc(F)cc1	i	i	i	i	-14.5
COc1ccc(C(=O)On2c(-c3ccc(Br)cc3)nc3ccccc3c2=O)cc1	10*	i	i	i	1.0
CCCCN(CC)Cc1c(O)ccc2c3c(c(=O)oc12)CCC3	i	i	i	i	-13.3
O=C(Oc1c(-c2ccccc2)c(=O)n2c3c(cccc13)CC2)c1cccc([N+](=O)[O-])c1	i	i	i	6*	-11.3
N/C(Cc1ccc(Cl)cc1)=N\OC(=O)c1cccc2ccccc12	i	i	-14.5*	i	-2.6
Cc1ccc(-c2csc3nc[nH]c(=S)c23)cc1	26*	i	i	i	53.0*
O=C(CC1C(=O)NCCN1Cc1cccc(C(F)(F)F)c1)NC1CCCCCC1 (stereo not drawn)	i	i	i	i	-2.5
CN(C)CCCN(C(=O)c1ccc(S(=O)(=O)N(C)C)cc1)c1nc2cc3c(cc2s1)OCO3	i	i	i	i	-7.2
Cc1ccccc1NC(=S)NNC(=O)c1csc2c1CCC(C)C2 (stereo not drawn)	10*	i	i	i	-7.8
Cc1ccc(C2NC(c3ccc(C)cc3)C(C)C(=O)C2C)cc1 (stereo not drawn)	i	i	-7.02*	i	-9.7
Cc1nn(CCc2nn[nH]n2)c2nc(-c3ccc(C4CCCCC4)cc3)cc(C(F)(F)F)c12	50*	i	i	i	-16.2
CCOCc1cc(=O)[nH]c(SC)n1	i	i	i	i	-6.3
COC(=O)C1=C(Nc2cc(Cl)cc(Cl)c2)CSC1	i	i	i	i	-7.2
Nc1nc(-c2c(Cl)cccc2Cl)no1	i	i	i	i	5.7*
COc1ccccc1/C=C/C(=O)c1cc(Br)ccc1OC(=O)c1ccco1	i	i	i	i	5.0*
CN1CCN(S(=O)(=O)c2cccc(C(=O)NCCOc3ccccc3F)c2)CC1	i	i	i	i	-11.8
O=C(COc1ccccc1Cl)NC(=S)Nc1ccccc1N1CCCC1	7*	i	-13.5*	i	8.5*
O=C(CSc1ccc2nnc(CCNC(=O)c3ccccc3)n2n1)NCCc1ccccc1	i	i	i	i	-8.0
COC(=O)c1ccc(NS(=O)(=O)c2cc(-c3cc(C)no3)ccc2OC)cc1	i	i	i	i	-4.2
CCCNc1nc(-c2ccccc2)c(C(=O)OCC)cc1C#N	i	i	i	i	-10.3
O=C(COC(=O)CCNS(=O)(=O)c1ccc2c(c1)OCCO2)NC1CCCc2ccccc21 (stereo not drawn)	i	i	i	i	5.3*
O=C(c1cccs1)N1CCN(c2ncc(Br)cn2)CC1	i	i	i	i	-6.8
CC(=O)c1ccc(N=Nc2c(C)[nH]n(-c3ccccc3)c2=O)cc1	i	i	i	6*	-8.3
O=[N+]([O-])c1cc(Cl)c(Cl)c(Cl)c1Cl	.	i	.	.	.
SMILES	KCNQ1 pot	KCNK3 block	KCNK9 inh	KCNQ1 block	hERG rescue
CC(C)CC(COCc1ccc(C(F)(F)F)cc1)N1CCN(C(=O)c2ccc(C(F)(F)F)cc2)CCC1=O (stereo not drawn)	i	i	-7.13*	i	-3.9
COc1ccc(C(=O)NN/C(C)=C/C(=O)c2ccccc2)cc1	i	i	i	i	9.1*
O=C(NN1C(=O)/C(=C/c2cccnc2)SC1=S)C(c1ccccc1)c1ccccc1	i	i	i	6*	-16.9
CCOC(=O)c1c(NC(=O)C2c3ccccc3Oc3ccccc32)sc(C(C)=O)c1C	i	i	-7.35*	i	-11.5
O=C(Cn1ncc2c([nH]c3ccccc32)c1=O)N1CCN(c2ccccn2)CC1	i	i	i	i	-1.2
Cc1c(C(=O)NCC2COc3ccccc3O2)oc2ccc(S(=O)(=O)N(C)C3CCCCC3)cc12 (stereo not drawn)	i	i	i	6*	-12.2
COCC(=O)N1CCCC(C(=O)c2ccc(-c3ccccc3)c(F)c2)C1 (stereo not drawn)	i	i	i	i	-25.9
CSCCC(NS(=O)(=O)c1ccccc1F)C(=O)Nc1ccncc1 (stereo not drawn)	.	i	.	.	.
O=C(CN1C(=O)COc2ccc(Cl)cc21)Nc1ccccn1	i	i	i	i	-3.9
CCOC(=O)CCCCCN(Cc1ccccc1)S(=O)(=O)c1ccc([N+](=O)[O-])cc1	i	i	i	7*	-9.4
CC(=O)N1CCN(C(=O)COC(=O)c2ccc(S(C)(=O)=O)cc2)CC1	.	i	.	.	.
CCC(=O)NCCc1nc2cc(NC(=O)c3ccc(F)cc3)ccc2n1C	i	i	i	i	-7.2
Cn1cc(C(=O)N/N=C/c2cccc([N+](=O)[O-])c2)c2ccccc21	i	i	i	i	-5.9
COc1ccc(NC(=O)c2sccc2-n2cccc2)cc1	i	i	i	i	-9.8
CN(C)c1ccc(N2C(=O)CSC2=S)cc1	i	i	i	i	6.8*
COc1cccc(-c2nc(N3CCCCC3C)c3ccccc3n2)c1O (stereo not drawn)	i	i	i	8*	-9.9
CSc1cccc(NC(=O)CN2C(=O)c3ccccc3S2(=O)=O)c1	21*	i	i	i	6.5*
COc1ccc(Cl)cc1N1Cc2ccccc2C1	i	i	-7.23*	i	-0.2
CCCN(CC(=O)Nc1ccccc1C)C(=O)Cc1coc2cc(C)ccc12	i	i	i	i	-16.3
CCN(CC)S(=O)(=O)c1ccc(OCC(=O)NC(=O)Cc2ccccc2)c([N+](=O)[O-])c1	.	i	.	.	.
COC(=O)c1ccc(C(C(=O)NC2CCCCC2)N(C(=O)Cc2cccs2)C2CC2)cc1 (stereo not drawn)	i	i	i	6*	-5.5
CC(NC(=O)COC(=O)[C@@H]1CCCN1S(=O)(=O)c1ccccc1F)C12CC3CC(CC(C3)C1)C2 (stereo partly drawn)	i	i	-6.84*	i	-11.5
